The record followed here is ChEMBL document CHEMBL1212851, “Baculiferins A-O, O-sulfated pyrrole alkaloids with anti-HIV-1 activity, from the Chinese marine sponge Iotrochota baculifera” (Bioorg Med Chem, 2010).

The subject of experiment [1] is Human immunodeficiency virus 1. Nature of the experiment: Antiviral activity against HIV1 infected in human HEK293 cells assessed as inhibition of viral replication. Type of experiment: functional, organism-based. A digest of the protocol: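 VSVG-pseudotyped HIV-luc virus system in HEK-293 cells, used to assess inhibition of HIV-1 replication.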
The test system of experiment [2] is Human immunodeficiency virus 1. Nature of the experiment: Binding affinity to HIV1 recombinant gp41 at 20 ug/ml. The method, boiled down: (§1)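 Recombinant gp41, Vif or APOBEC3G each immobilized on a CM5 sensor chip in a separate flow cell. Binding monitored by surface plasmon resonance on a BIAcore instrument.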
For experiment [3], the system named is Candida albicans. Nature of the experiment: Effect on brefeldin A MIC against Candida albicans isolate GU4 in presence of 30 uM compound by two fold dilution method.
For experiment [4], the system named is Human immunodeficiency virus 1. The experiment in a line: Antiviral activity against HIV1 3B infected in human MT4 cells after 5 days by p24 antigen detection assay. Type of experiment: functional, organism-based. The conditions noted are these: Human immunodeficiency virus 1, 3B, MT4, 120 h. A digest of the protocol:
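MT-4 cells infected with 10000 TCID50 HIV-1 IIIB for 2 h at 37 °C, washed, then plated at 5 × 10^4 cells per well. Compounds added from 250 µg/mL in fivefold serial dilutions, five dilutions with four replicates each. Cultures held 5 d at 37 °C in 5% CO2. On day 3 half the supernatant was replaced with fresh compound or medium. On day 5 supernatant p24 measured, inhibition computed relative to virus control, and IC50 taken by linear regression.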

The subject of experiment [5] is Human immunodeficiency virus 1. Nature of the experiment: Antiviral activity against HIV1 3B infected in human MAGI cells after 40 to 48 hrs assessed as inhibition of viral life cycle. To be noted: Human immunodeficiency virus 1, 3B. Type of experiment: functional, organism-based. The method, boiled down:
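HeLa-CD4-LTR-β-gal (MAGI) indicator cells plated at 6000 per well and infected with 2000 TCID50 HIV-1 IIIB. Compounds added in fourfold serial dilutions, five dilutions with four replicates each, at a final top concentration of half the 200 µg/mL stock dilution. Cells incubated 40–48 h at 37 °C in 5% CO2, then fixed, stained, and blue cells counted by microscopy. Single-round infection.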

Experiment [6] has as its target DNA dC->dU-editing enzyme APOBEC-3G (Homo sapiens) (UniProt Q9HC16). The experiment in a line: Binding affinity to human recombinant APOBEC3G at 20 ug/ml. The method, boiled down:
as §1

The test system of another experiment is A2780. Nature of the experiment: Cytotoxicity against human A2780 cells. Type of experiment: functional, cell-based.
For the next experiment, the system named is HCT-8. Nature of the experiment: Cytotoxicity against human HCT8 cells. Type of experiment: functional, cell-based. The conditions noted are these: for IC50: pooled result: one value given for 4 cell lines, strains, targets or settings.
Experiment [7] concerns Human immunodeficiency virus 1. The experiment in a line: Binding affinity to HIV1 recombinant Vif at 20 ug/ml. The method, boiled down: as §1
Experiment [8] deals with Candida albicans. The experiment in a line: Multidrug reversal activity in Candida albicans isolate GU5 assessed as brefeldin A MIC in presence of 30 uM compound expressing CDR1 and CDR2 by two fold dilution method.
In another experiment the test system is Bel-7402. Nature of the experiment: Cytotoxicity against human Bel7402 cells. Type of experiment: functional, cell-based.
A further experiment relates to A549. Nature of the experiment: Cytotoxicity against human A549 cells. Type of experiment: functional, cell-based.
The next experiment deals with BGC-823. Nature of the experiment: Cytotoxicity against human BGC823 cells. Type of experiment: functional, cell-based.

In brackets after ≈: the same amount, converted by molar mass. Activity calls are given as the source filed them. The calls are words filed in the database; no cut-off is given here.

Sequence of DNA dC->dU-editing enzyme APOBEC-3G (Homo sapiens) (Q9HC16 whole entry): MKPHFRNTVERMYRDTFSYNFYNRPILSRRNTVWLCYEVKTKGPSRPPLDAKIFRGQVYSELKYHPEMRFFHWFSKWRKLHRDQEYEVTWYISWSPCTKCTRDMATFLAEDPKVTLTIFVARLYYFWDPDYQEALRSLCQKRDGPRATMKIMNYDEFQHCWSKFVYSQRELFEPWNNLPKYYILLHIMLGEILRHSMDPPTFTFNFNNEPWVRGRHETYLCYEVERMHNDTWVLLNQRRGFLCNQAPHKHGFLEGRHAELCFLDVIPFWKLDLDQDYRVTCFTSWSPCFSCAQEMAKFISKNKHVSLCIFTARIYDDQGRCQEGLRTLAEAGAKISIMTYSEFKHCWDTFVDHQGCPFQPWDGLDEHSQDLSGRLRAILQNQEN

A word on the MIC: it is the lowest concentration that inhibits growth of the organism. What is called IC50 is the concentration that gives 50% inhibition. With `O=C(O)Cn1c2c(c3c1=C(c1ccc(O)c(O)c1)C(=O)c1cc(O)c(OS(=O)(=O)O)cc1-3)-c1cc(O)c(O)cc1C(=O)C=2c1ccc(O)c(O)c1` [BACULIFERIN M], the result (in [1]; with A2780) was inactive. The values for the RU in experiment [2], in experiment [6] and in experiment [7] were 380 pg/mm2, 2460 pg/mm2 and 1900 pg/mm2, respectively. Besides, the figures for the MIC in the experiment with Candida albicans [3] and in the experiment on Candida albicans [8] were 12.5 µg/mL and 50 µg/mL, respectively. Also, the values for the IC50 (in experiment [4]; in experiment [5]; in the experiment with HCT-8) were 5 µg/mL (≈ 6.99 µM), 0.2 µg/mL (≈ 0.279 µM) and 65.8 µM, respectively.
Take `O=C1C(c2ccc(O)c(OS(=O)(=O)O)c2)=c2c(c3c(n2CCc2ccc(O)cc2)=C(c2ccc(O)c(O)c2)C(=O)c2cc(O)c(OS(=O)(=O)O)cc2-3)-c2cc(O)c(O)cc21` [BACULIFERIN F]: the result (in experiment [1]; in the experiment with Bel-7402; in the experiment with A549; in the experiment on A2780; in the experiment with HCT-8; in the experiment on BGC-823) was inactive. The RU in experiment [2] is 109 pg/mm2; in [6], 992 pg/mm2; in experiment [7], 362 pg/mm2. The MIC with Candida albicans [3] turned out to be 12.5 µg/mL; with Candida albicans [8] it was 50 µg/mL. In addition, the values for the IC50 in experiment [4] and in experiment [5] were 4.6 µg/mL (≈ 5.36 µM) and 2.7 µg/mL (≈ 3.15 µM), respectively.
With `O=C1C(c2ccc(O)c(O)c2)=C2C(=C(c3ccc(OS(=O)(=O)O)c(O)c3)C(=O)N2CCc2ccc(O)cc2)c2cc(O)c(O)cc21`, the outcome (in [1]; with Bel-7402; in the experiment on A549; with A2780; in the experiment with HCT-8; in the experiment on BGC-823) was inactive. Besides, the RU stood at 1350 pg/mm2 in experiment [2] and 638 pg/mm2 in [7].
With `O=C1C(c2ccc(O)c(O)c2)=c2c(c3c(n2CCc2ccc(O)cc2)=C(c2ccc(O)c(OS(=O)(=O)O)c2)C(=O)c2cc(O)c(OS(=O)(=O)O)cc2-3)-c2cc(OS(=O)(=O)O)c(O)cc21` [BACULIFERIN H], the outcome (in [1]; with Bel-7402; in the experiment on A549; with A2780; in the experiment on HCT-8; with BGC-823) was inactive. The figures for the RU in experiment [2], in [6] and in experiment [7] were 76.2 pg/mm2, 578 pg/mm2 and 259 pg/mm2, respectively. Besides, the IC50 in [4] turned out to be 1.4 µg/mL (≈ 1.49 µM); in [5], 1.3 µg/mL (≈ 1.39 µM).
Consider `O=C1C(c2ccc(O)c(O)c2)=c2c(c3c(n2CCc2ccc(O)cc2)=C(c2ccc(O)c(OS(=O)(=O)O)c2)C(=O)c2cc(O)c(OS(=O)(=O)O)cc2-3)-c2cc(O)c(O)cc21` [BACULIFERIN E], for which the outcome (in [1]; in the experiment with Bel-7402; with A549; in the experiment on A2780; in the experiment with HCT-8; with BGC-823) was inactive. The RU in experiment [2] turned out to be 109 pg/mm2; in [6], 992 pg/mm2; in experiment [7], 362 pg/mm2. Further, the MIC is 12.5 µg/mL in the experiment on Candida albicans [3] and 50 µg/mL with Candida albicans [8]. Further, the IC50 turned out to be 4.6 µg/mL (≈ 5.36 µM) in experiment [4] and 2.7 µg/mL (≈ 3.15 µM) in experiment [5].
In the case of `O=c1oc2cc(O)c(O)cc2c2c1[nH]c1c(=O)oc3cc(O)c(O)cc3c12`, the result (in experiment [1]; in the experiment with Bel-7402; with A549; in the experiment with A2780; in the experiment on HCT-8; in the experiment on BGC-823) was inactive. The RU in [7] is 11.7 pg/mm2.
Take `O=C(O)CN1C(=O)C(c2ccc(O)c(O)c2)=C2C1=C(c1ccc(O)c(O)c1)C(=O)c1cc(O)c(O)cc12` [BACULIFERIN N]: the result (in experiment [1]; with Bel-7402; with A549; in the experiment with A2780; with HCT-8; in the experiment with BGC-823) was inactive. The results for the RU in experiment [2] and in experiment [7] were 953 pg/mm2 and 597 pg/mm2, respectively. The IC50 was 4.4 µg/mL (≈ 8.74 µM) in experiment [4] and less than 0.1 µg/mL in experiment [5].
`O=C(O)Cn1c2c(c3c1=C(c1ccc(O)c(O)c1)C(=O)c1cc(O)c(O)cc1-3)-c1cc(O)c(O)cc1C(=O)C=2c1ccc(O)c(O)c1` [BACULIFERIN L]: the outcome (in [1]; with Bel-7402; in the experiment with A549; in the experiment on A2780; with HCT-8; with BGC-823) was inactive. For the same compound, the values for the RU in experiment [2], in experiment [6] and in experiment [7] were 469 pg/mm2, 2170 pg/mm2 and 1980 pg/mm2, respectively. The values for the IC50 in experiment [4] and in experiment [5] were 7 µg/mL (≈ 11 µM) and 4.1 µg/mL (≈ 6.45 µM), respectively.
As for `O=C1C(c2ccc(O)c(O)c2)=c2c(c3c(n2CCc2ccc(O)cc2)=C(c2ccc(O)c(OS(=O)(=O)O)c2)C(=O)c2cc(O)c(O)cc2-3)-c2cc(O)c(O)cc21` [BACULIFERIN B], the outcome (in experiment [1]; in the experiment with Bel-7402; with A549; with A2780; in the experiment with HCT-8; with BGC-823) was inactive. Also, the RU in experiment [2] was found to be 12.9 pg/mm2; in [6], 89.7 pg/mm2; in experiment [7] it was 152 pg/mm2. Further, the minimal inhibitory concentration (MIC) in the experiment with Candida albicans [3] turned out to be 12.5 µg/mL; in the experiment with Candida albicans [8], 50 µg/mL. Moreover, the half-inhibitory concentration (IC50) was 2.2 µg/mL (≈ 2.83 µM) in [4] and 1.3 µg/mL (≈ 1.67 µM) in [5].
Regarding `O=c1oc2cc(O)c(O)cc2c2c1[nH]c1c(=O)oc3cc(O)c(OS(=O)(=O)O)cc3c12` [BACULIFERIN O], the outcome (in experiment [1]; in the experiment with A2780) was inactive. This compound also gave an IC50 in the experiment with HCT-8 of 33.1 µM.
`O=C1C(c2ccc(O)c(O)c2)=C2C(=C(c3ccc(O)c(O)c3)C(=O)N2CCc2ccc(O)cc2)c2cc(O)c(O)cc21` [BACULIFERIN K]: the result (in experiment [1]; in the experiment with Bel-7402; in the experiment with A549; with A2780; in the experiment with HCT-8; in the experiment with BGC-823) was inactive. The values for the RU in experiment [2] and in experiment [7] were 523 pg/mm2 and 448 pg/mm2, respectively. The IC50 in experiment [4] was 5.5 µg/mL (≈ 9.73 µM); in experiment [5], less than 0.4 µg/mL.
As for `O=C1C(c2ccc(O)c(O)c2)=C2C(=C(c3ccc(O)c(O)c3)C(=O)N2CCc2ccc(OS(=O)(=O)O)cc2)c2cc(O)c(O)cc21`, the outcome (in [1]; with Bel-7402; in the experiment with A549; with A2780; in the experiment on HCT-8; with BGC-823) was inactive. The results for the RU in [2], in experiment [6] and in [7] were 1490 pg/mm2, 765 pg/mm2 and 529 pg/mm2, respectively.
As to `O=C1C(c2ccc(O)c(O)c2)=c2c(c3c(n2CCc2ccc(O)cc2)=C(c2ccc(O)c(O)c2)C(=O)c2cc(O)c(OS(=O)(=O)O)cc2-3)-c2cc(OS(=O)(=O)O)c(O)cc21` [BACULIFERIN D], the result (in experiment [1]; in the experiment with Bel-7402; in the experiment on A549; with A2780; in the experiment with HCT-8; in the experiment on BGC-823) was inactive. The MIC in the experiment with Candida albicans [3] was 12.5 µg/mL; in the experiment with Candida albicans [8], 50 µg/mL.
Consider `O=C1C(c2ccc(O)c(OS(=O)(=O)O)c2)=c2c(c3c(n2CCc2ccc(O)cc2)=C(c2ccc(O)c(OS(=O)(=O)O)c2)C(=O)c2cc(O)c(O)cc2-3)-c2cc(O)c(O)cc21` [BACULIFERIN C], for which the outcome (in [1]; with Bel-7402; in the experiment with A549; with A2780; in the experiment with HCT-8; in the experiment on BGC-823) was inactive. Also, the figures for the RU in experiment [2], in experiment [6] and in experiment [7] were 116 pg/mm2, 886 pg/mm2 and 296 pg/mm2, respectively. For the same compound, the IC50 was found to be 8.4 µg/mL (≈ 9.79 µM) in [4] and 1.2 µg/mL (≈ 1.4 µM) in [5].
Take `O=C1C(c2ccc(O)c(OS(=O)(=O)O)c2)=c2c(c3c(n2CCc2ccc(O)cc2)=C(c2ccc(O)c(OS(=O)(=O)O)c2)C(=O)c2cc(O)c(OS(=O)(=O)O)cc2-3)-c2cc(O)c(O)cc21` [BACULIFERIN G]: the result in [1] was inactive. Also, the RU came to 125 pg/mm2 in [2], 572 pg/mm2 in experiment [6] and 447 pg/mm2 in experiment [7]. The half-inhibitory concentration (IC50) in [4] turned out to be 3.2 µg/mL (≈ 3.41 µM); in experiment [5], 4.4 µg/mL (≈ 4.69 µM); in the experiment on A2780, 19.7 µM; in the experiment with HCT-8 it was 19.7 µM.
